Most compounds without a hit are left out; they make up all but 1.3% or so of the library.
C-LANA FP: blocks KSHV LANA C-terminal domain binding to DNA. hit rate 0.078% among 340,000. MBP-C-LANA/FAM-LBS DNA binding, fluorescence polarization. inhibition, % at 9 µM;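 active means highest replicate inhibition at or above 60% at 9 µM, even if other replicates fall short; inactive means all replicates below 60% inhibition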;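 further: 0% = neutral control wells and 100% = 4 µM acridine orange control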
MEX-5 binding: C. elegans MEX-5 TCR-2 RNA binding activity | MEX-5/FITC-TCR2 RNA binding, fluorescence polarization; hits give low values | activity score (negative = inhibition of binding), % at 10 µM | hit rate 0.38% among 300,000 | AID 1832;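 active means inhibition past about -25% in most replicates, and total fluorescence under double the plate's negative control median, limit read from the data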;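 further: 0% = DMSO and -100% = 5 µM competing unlabeled TCR2 RNA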
Target sequence (Q9XUB2 whole entry, looked up): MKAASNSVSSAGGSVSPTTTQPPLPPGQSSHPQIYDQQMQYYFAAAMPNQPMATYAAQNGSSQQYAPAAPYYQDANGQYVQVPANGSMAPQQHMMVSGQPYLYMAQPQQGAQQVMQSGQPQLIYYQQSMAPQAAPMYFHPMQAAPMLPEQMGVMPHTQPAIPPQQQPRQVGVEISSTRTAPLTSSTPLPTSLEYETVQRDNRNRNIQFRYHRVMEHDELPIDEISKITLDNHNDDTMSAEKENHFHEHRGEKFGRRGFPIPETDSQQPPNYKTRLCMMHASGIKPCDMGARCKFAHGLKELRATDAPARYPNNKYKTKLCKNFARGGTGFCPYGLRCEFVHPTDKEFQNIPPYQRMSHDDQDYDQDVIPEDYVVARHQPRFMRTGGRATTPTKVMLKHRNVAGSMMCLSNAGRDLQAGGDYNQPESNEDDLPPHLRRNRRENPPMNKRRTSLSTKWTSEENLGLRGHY
T cell HTS: T cell immune modulation candidate; 2C CD8+ T cell-vesicle binding, flow cytometry; hits give low values; response (vesicle binding), % at 7 µM; hit rate 0.068% among 330,000; AID 2052;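 active means response, share of CD8 T cells binding vesicles, and their 90th percentile fluorescence all below set limits, cut at about 80% in these data, passing the limit was not always enough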;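 further: values below 100% mean blocked vesicle binding to the CD8+ T cells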
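Material: murine 2C transgenic CD8+ T lymphocytes / Also added: QL9-peptide-loaded Drosophila micro-vesicles bearing Ld, ICAM-1 and B7-1 / Schedule: binding step 1.5 h, 37 °C, antibody labelling 20 min, ice / Signal: flow cytometry, PE anti-B7-1 (FL2) versus Alexa647 anti-CD8 (FL8), PFA-fixed / Evaluation: percent CD8+ FL2 mean versus row control / Benchmarks: naked versus QL9-loaded vesicles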
EBV gp42 block: EBV gp42 inhibition; Fluorescence polarization binding assay, mP read-out; hit rate 0.42% among 220,000; Q1HVG2; inhibition, % (tested at 21.74 µM); AID 1085; in the data active means inhibition above about 50%
Target sequence (Q1HVG2 whole entry, looked up): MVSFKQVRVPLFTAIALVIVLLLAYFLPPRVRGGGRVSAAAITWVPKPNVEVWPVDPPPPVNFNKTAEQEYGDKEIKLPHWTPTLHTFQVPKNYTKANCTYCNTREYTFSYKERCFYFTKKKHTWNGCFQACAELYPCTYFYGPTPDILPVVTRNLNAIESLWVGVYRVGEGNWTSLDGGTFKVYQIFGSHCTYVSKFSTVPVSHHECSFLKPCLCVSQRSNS
Keap1 Nrf2 FP: Keap1-Nrf2 (human) interaction inhibition; Q14145; inhibition, % at 9.4 µM; AID 504523; Keap1 Kelch-Nrf2 peptide fluorescence polarization, 1536-well; hit rate 0.15% among 340,000; in the data active means inhibition above about 12%;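 further: human Keap1 Kelch domain with fluorescein labeled Nrf2 9mer peptide probe; 0% = neutral control wells and 100% = peptide positive control; higher means more block of Keap1 binding to Nrf2 peptide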
GRK2 inh: blocks RNA aptamer binding to human GRK2 | hit rate 0.59% among 330,000 | inhibition of aptamer binding, % at 10 µM | bead flow cytometry, FAM-aptamer displacement from GRK2 | AID 488847;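 active means inhibition of aptamer binding above 40%, roughly 3 SD of noise, on plates passing a quality check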;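 further: median bead fluorescence of bound FAM aptamer so fluorescent compounds give negative values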
GRK2 inh confirm: confirmation of human GRK2 inhibitors displacing RNA aptamer | shares compounds with GRK2 inh | bead-bound GRK2, FAM-aptamer displacement, flow cytometry | aptamer displacement, % at 10 µM | hit rate 4% among 2,000 | AID 504451;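 active means aptamer displacement above 40%, near three times the noise of non-fluorescent compounds, on plates passing quality checks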;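 further: negative values mostly reflect intrinsic compound fluorescence rather than true enhancement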
FAM quench CP1: counter-screen for GRK2 aptamer inhibitors: fluorescent aptamer quenchers; 2,000 tested, under 10 active; fluorescence response (% of DMSO), % at 10 µM; shares compounds with GRK2 inh; Carboxyfluorescein RNA aptamer on beads, flow cytometry quenching; hits give low values;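 active means compounds that quench the bead-bound fluorescent RNA probe, cutting fluorescence to under half of the solvent control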;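 further: counterscreen run without GRK2 so only probe quenching by compound is measured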
GRK2 confirm 2: human GRK2 inhibition confirmation, cherry pick 2; 360 tested, under 10 active; bead-bound GRK2, FAM-aptamer displacement, flow cytometry; shares compounds with GRK2 inh; inhibition of aptamer binding, % at 10 µM;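 active means inhibition of aptamer binding above 40%, about triple the noise seen with nonglowing compounds, on plates passing quality control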;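 further: negative values mostly come from compounds that fluoresce themselves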
FAM quench CP2: counter-screen for GRK2 binding hits: quenchers of fluorescent RNA aptamer; shares compounds with GRK2 inh; carboxyfluorescein RNA aptamer beads, flow cytometry quenching; hits give low values; fluorescence response vs DMSO, % at 10 µM; 360 tested, under 10 active;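 active means response vs DMSO under 50%, meaning signal dropped by over half, treated as fluorescence quencher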;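 further: labelled aptamer on streptavidin beads without GRK2 as a quench counter-screen; 100% = bead fluorescence of DMSO wells and lower means quenching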
Numbers without * were called inactive; i = inactive; · = no result given.

SMILES	C-LANA FP	MEX-5 binding	T cell HTS	EBV gp42 block	Keap1 Nrf2 FP	GRK2 inh	GRK2 inh confirm	FAM quench CP1	others
COc1ccc(/C=C2\CCc3c2nc2ccccc2c3C(=O)O)cc1OC	6.3	-4.9	539.8	8.4	-3.5	1.0	17.2	99.8
Cn1c(=O)c2c(nc(SCC(=O)NCc3ccc4c(c3)OCO4)n2Cc2ccccc2)n(C)c1=O	0.4	1.3	341.9	-4.7	2.3	53.0*	0.2	99.8
Cc1cc(C)c2c(c1)C1(OCCO1)C(=O)N2	0.6	-1.2	137.5	·	-6.0	18.0	1.1	103.4
COc1ccc(-c2cccc(-c3nc4ccc(Cl)cn4c3NC3CCCCC3)c2)cc1	-0.1	·	311.7	·	-3.6	0.0	·	·
O=C(CSc1nccc(=O)[nH]1)N1N=C2/C(=C/c3ccco3)CCCC2C1c1ccco1 (stereo unspecified)	2.7	0.5	291.2	-2.3	-1.9	42.0*	1.2	97.9
CCOC(=O)C1CCCN(C(=O)c2ccc3c(=O)n(Cc4ccccc4OC)c(=S)[nH]c3c2)C1 (stereo unspecified)	1.4	-4.0	394.7	·	-6.7	4.0	·	·
CC(=O)c1cccc(Nc2ccc(-c3ccccc3F)nn2)c1	-1.3	2.8	238.0	0.4	-3.9	1.0	0.1	102.1
Cc1ccc(CNC(=O)C2CC3Cn4c(nc5cc(C)c(C)cc54)C3N2C)o1 (stereo unspecified)	-0.5	0.6	520.5	-6.8	-8.5	0.0	·	·
CCC(C)(C)C(=O)Nc1cccc(Cl)c1C	0.2	2.2	167.9	8.4	0.4	0.0	·	·
CCC(=O)c1c[nH]c(C(=O)N2CCOCC2)c1	0.9	-2.2	294.4	·	-1.0	100.0*	·	·	GRK2 confirm 2=-2.3;FAM quench CP2=104.0
Cc1[nH]nc(Nc2ccccc2)c1[N+](=O)[O-]	-0.2	-1.4	269.0	-4.1	-1.8	1.0	·	·
COc1ccccc1N(CC(=O)N/N=C/c1ccc(SC)cc1)S(C)(=O)=O	-2.3	2.4	140.1	-2.2	-1.3	11.0	·	·
COc1cc(C)c2c(c1C=O)Oc1c(c(C)c(O)c3c1C(O)OC3=O)OC2=O (stereo unspecified)	9.2	-2.0	208.5	-14.5	4.0	66.0*	14.1	92.3
O=C(c1ccccc1)c1nn(-c2cccc(Cl)c2)c2nc(-c3ccccc3)cc(=O)n12	1.0	2.1	131.4	-6.2	-0.8	0.0	·	·
Cc1cnc(C(=O)OCC(=O)N(Cc2ccccc2)C(C)C)cn1	1.5	0.9	124.9	-4.2	0.5	42.0*	5.3	96.8
Cc1cccc(NC(=O)c2csnn2)n1	-1.0	0.5	117.1	0.4	0.1	34.0	-3.2	98.4
COC(=O)Nc1ccc(S(=O)(=O)N2CCN(C)CC2)cc1	2.5	-1.2	391.7	-15.0	5.2	1.0	·	·
O=C(NC1CCCCC1)N1CCSC1=Nc1ccccc1	-1.4	0.4	335.4	9.9	3.5	43.0*	1.3	93.1
O=S(=O)(NCc1ccc(F)cc1)c1ccc(-c2cnc(C3CC3)o2)cc1	1.0	0.2	219.6	·	-4.0	51.0*	5.7	98.7
Cc1ccc(Cn2c(SC3CCOC3=O)nc3ccccc3c2=O)cc1 (stereo unspecified)	-0.7	-1.2	339.2	-14.6	1.0	43.0*	·	·	GRK2 confirm 2=-2.1;FAM quench CP2=99.0
COc1ccc(CC(=O)N(Cc2ccccc2)c2cccc(C)c2)cc1OC	0.8	0.9	338.2	·	1.7	100.0*	·	·	GRK2 confirm 2=4.8;FAM quench CP2=99.0
COc1ccccc1NC(=O)N1CCN(c2ccc3nncn3n2)CC1	-0.5	0.2	669.8	-11.2	-0.6	1.0	·	·
CC(C)OC(=O)c1c(NC(=O)C2CC=CCC2C(=O)O)sc2c1CCCCC2 (stereo unspecified)	1.1	-1.1	158.5	·	1.2	12.0	·	·
CC(=O)OCCCNc1cc(Sc2ccc(C)cc2)c2nonc2c1[N+](=O)[O-]	-0.8	-6.8	225.8	-11.4	-4.4	0.0	·	·
O=C(CSc1nc2ccccc2[nH]1)N1CCN(S(=O)(=O)c2ccc(Cl)cc2)CC1	-0.8	0.9	269.3	-18.2	-5.7	45.0*	1.8	96.0
SMILES	C-LANA FP	MEX-5 binding	T cell HTS	EBV gp42 block	Keap1 Nrf2 FP	GRK2 inh	GRK2 inh confirm	FAM quench CP1	others
N=C1S/C(=C\c2ccc(-c3ccccc3C(=O)O)o2)C(=O)N1c1ccc2c(c1)OCO2	1.5	-9.2	·	0.5	2.3	·	·	·
C=CCNC(=O)c1ccc(C(=O)c2ccccc2)cc1	-0.4	-0.4	312.6	-11.8	-1.8	67.0*	-8.3	99.3
COc1ccc(C(=O)Nc2c(O)ccc3ccccc23)cc1OC	-1.4	-1.2	421.8	·	-1.7	1.0	·	·
O=C(Nc1ccc(S(=O)(=O)NCc2ccco2)cc1)c1cccc(F)c1	0.5	0.0	255.1	·	-6.9	6.0	·	·
O=C(OCCN1C(=O)c2ccccc2C1=O)c1cc(S(=O)(=O)N2CCOCC2)ccc1F	0.6	-3.1	263.1	-20.5	-9.9	0.0	·	·
COc1ccccc1OCC(O)Cn1nc(C)cc1C (stereo unspecified)	-1.1	-1.4	193.1	-9.3	0.2	2.0	·	·
COc1ccc(C(CNC(=O)c2cccc(S(=O)(=O)Nc3ccc(C)cc3)c2)N2CCCCC2)cc1 (stereo unspecified)	-0.3	-1.9	179.0	·	-1.2	0.0	·	·
CCC(CO)Nc1ccc(-c2n[nH]c(=O)c3ccccc23)cc1[N+](=O)[O-] (stereo unspecified)	0.0	1.9	274.7	·	-6.9	60.0*	·	·	GRK2 confirm 2=-2.8;FAM quench CP2=105.0
O=C(CN(C(=O)CCC(=O)Nc1nccs1)c1cccc(F)c1)NCc1ccc2c(c1)OCO2	-1.5	1.3	347.4	·	0.4	0.0	·	·
C=CCNC(=O)c1ccc2nc(-c3ccccc3)c(-c3ccccc3)nc2c1	-0.5	-0.8	i	5.2	2.1	1.0	·	·
COCCn1c(=O)[nH]c2cc(C(=O)Nc3cc(OC)c(OC)c(OC)c3)ccc2c1=O	-2.1	2.7	178.8	·	1.5	2.0	·	·
